Laboratory results: ChEMBL document CHEMBL5724801, “EUbOPEN Chemogenomics Library - Multiplex” (2024)
Several values for one entry are separate records, joined by “and”; a condition that tells them apart may be missing. Equal values may be shown once.

Test system: U2OS
Test: Multiplex assay against U2OS
Type: toxicity, cell-based
Details: human
Procedure, shortened: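 Hoechst33342, BioTracker Green Microtubule Cytoskeleton Dye, MitoTracker Red and Annexin V Alexa Fluor 680 were added to live cells at seeding, and imaging on a CQ1 microscope at 37°C and 5% CO2 followed compound addition. Gating by CellPathfinder machine learning separated cells into Hoechst high-intensity objects or normal cells, then normal cells into healthy, pyknosed or fragmented nuclei, then pyknosed cells into mitotic or apoptotic. Per cents of healthy-nucleus cells are reported for the tubulin, mitochondrial-mass and membrane-permeability phenotypes.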

[1] = 12 h, 1 µM, compound concentration 1 uM
[2] = 12 h, 10 µM, compound concentration 10 uM
[3] = 24 h, 1 µM, compound concentration 1 uM
[4] = 24 h, 10 µM, compound concentration 10 uM
[5] = 48 h, 1 µM, compound concentration 1 uM
[6] = 48 h, 10 µM, compound concentration 10 uM

Nc1nc(CC(=O)Nc2ccc(CCNC[C@H](O)c3ccccc3)cc2)cs1 [MIRABEGRON]
Population Apoptotic (%) [1]: 86% and 100%
Population Fragmented Nuclei (%) [1]: 24% and 13%
Population Healthy Nuclei (%) [1]: 62% and 74%
Population Hoechst High Intensity Objects (%) [1]: 1% and 0%
Population Membrane Permeable-Phenotype (%) [1]: 6% and 5%
Population Mitochondria Different-Phenotype (%) [1]: 3% and 2%
Population Mitotic Cells (%) [1]: 13% and 0%
Population Normal (%) [1]: 98% and 99%
Population Pyknosed Nuclei (%) [1]: 12%
Population Tubulin-Different-Phenotype (%) [1]: 4% and 5%
Total Cell Count [1]: 240 and 107
Population Apoptotic (%) [2]: 86% and 66%
Population Fragmented Nuclei (%) [2]: 18% and 21%
Population Healthy Nuclei (%) [2]: 70% and 71%
Population Hoechst High Intensity Objects (%) [2]: 1% and 0%
Population Membrane Permeable-Phenotype (%) [2]: 6% and 7%
Population Mitochondria Different-Phenotype (%) [2]: 2% and 3%
Population Mitotic Cells (%) [2]: 13% and 33%
Population Normal (%) [2]: 98% and 99%
Population Pyknosed Nuclei (%) [2]: 11% and 6%
Population Tubulin-Different-Phenotype (%) [2]: 4% and 1%
Total Cell Count [2]: 319 and 136
Population Apoptotic (%) [3]: 82% and 58%
Population Fragmented Nuclei (%) [3]: 21% and 11%
Population Healthy Nuclei (%) [3]: 70% and 79%
Population Hoechst High Intensity Objects (%) [3]: 2% and 0%
Population Membrane Permeable-Phenotype (%) [3]: 4% and 9%
Population Mitochondria Different-Phenotype (%) [3]: 2% and 3%
Population Mitotic Cells (%) [3]: 17% and 41%
Population Normal (%) [3]: 97% and 99%
Population Pyknosed Nuclei (%) [3]: 8% and 9%
Population Tubulin-Different-Phenotype (%) [3]: 3% and 7%
Total Cell Count [3]: 289 and 125
Population Apoptotic (%) [4]: 86% and 76%
Population Fragmented Nuclei (%) [4]: 17% and 20%
Population Healthy Nuclei (%) [4]: 75% and 71%
Population Hoechst High Intensity Objects (%) [4]: 1%
Population Membrane Permeable-Phenotype (%) [4]: 5% and 9%
Population Mitochondria Different-Phenotype (%) [4]: 3% and 5%
Population Mitotic Cells (%) [4]: 13% and 23%
Population Normal (%) [4]: 98%
Population Pyknosed Nuclei (%) [4]: 7%
Population Tubulin-Different-Phenotype (%) [4]: 3% and 4%
Total Cell Count [4]: 405 and 167
Population Apoptotic (%) [5]: 84% and 78%
Population Fragmented Nuclei (%) [5]: 17% and 12%
Population Healthy Nuclei (%) [5]: 72% and 74%
Population Hoechst High Intensity Objects (%) [5]: 2%
Population Membrane Permeable-Phenotype (%) [5]: 4% and 8%
Population Mitochondria Different-Phenotype (%) [5]: 3%
Population Mitotic Cells (%) [5]: 15% and 21%
Population Normal (%) [5]: 97%
Population Pyknosed Nuclei (%) [5]: 9% and 13%
Population Tubulin-Different-Phenotype (%) [5]: 3% and 7%
Total Cell Count [5]: 394 and 179
Population Apoptotic (%) [6]: 87% and 70%
Population Fragmented Nuclei (%) [6]: 14%
Population Healthy Nuclei (%) [6]: 74% and 78%
Population Hoechst High Intensity Objects (%) [6]: 2%
Population Membrane Permeable-Phenotype (%) [6]: 5% and 3%
Population Mitochondria Different-Phenotype (%) [6]: 2% and 3%
Population Mitotic Cells (%) [6]: 12% and 29%
Population Normal (%) [6]: 97%
Population Pyknosed Nuclei (%) [6]: 10% and 7%
Population Tubulin-Different-Phenotype (%) [6]: 2% and 1%
Total Cell Count [6]: 534 and 232
